Test results reported in ChEMBL document CHEMBL5678798 (Clin Cancer Res, 2009).
Activity calls are given as the source filed them. No cut-off for these calls is given here.

Assays:
[1] = Antiproliferative activity against human SK-ES cells assessed as reduction in cell viability after 72 hrs by CellTiter-Glo assay; type: functional, cell-based
How it was run: (§1)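 Cells seeded in 96-well plates, left overnight at 37°C, then exposed to a range of test concentrations for 72 h. Viability read by CellTiter-Glo luminescence; IC50 from four-parameter curve fit. Lines kept at 37°C, 5% CO2, in recommended growth medium.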

[2] = system: MHH-ES-1; test: Antiproliferative activity against human MHH-ES-1 cells assessed as reduction in cell viability after 72 hrs by CellTiter-Glo assay; type: functional, cell-based; conditions: MHH-ES-1, 72 h; how it was run: as §1
[3] = Cytotoxicity against human PREC cells assessed as reduction in cell viability after 72 hrs by CellTiter-Glo assay; type: toxicity, cell-based; how it was run: as §1
[4] = Cytotoxicity against HMEC cells assessed as reduction in cell viability after 72 hrs by CellTiter-Glo assay; type: toxicity, cell-based; conditions: human; how it was run: as §1
[5] = system: COLO 205; test: Induction of cell cycle arrest in human COLO 205 cells assessed as decrease in cells accumulation at S phase at 0.03 to 10 uM incubated for 24 to 48 hrs by propidium iodide staining based flow cytometric analysis; type: functional; conditions: dose 0.03-10 µM, time lower 24.0 hrs, time upper […]
How it was run: (§2)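 COLO 205, MCF-7 or NCI-H929 cells seeded in 96-well plates overnight at 37°C, then exposed to DMSO or increasing compound concentrations for 24 or 48 h. Fixed and stained with propidium iodide (Vindelov method), then analysed by flow cytometry for sub-G1, G1, S and G2-M fractions. Experiment repeated twice.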

[6] = system: NCI-H929; test: Induction of cell cycle arrest in human NCI-H929 cells assessed as cells accumulation at G1 phase at 1 umol/L incubated for 48 hrs by propidium iodide staining based flow cytometric analysis (reference value: 42%); type: functional; conditions: dose 1 µmol/L, at 1 µM; how it was run: as §2
[7] = system: MCF7; test: Induction of cell cycle arrest in human MCF7 cells assessed as cells accumulation at S phase at 1 umol/L incubated for 48 hrs by propidium iodide staining based flow cytometric analysis (reference value: 10%); type: functional; conditions: dose 1 µmol/L, at 1 µM; how it was run: as §2
[8] = system: MCF7; test: Induction of cell cycle arrest in human MCF7 cells assessed as cells accumulation at G2 phase at 1 umol/L incubated for 48 hrs by propidium iodide staining based flow cytometric analysis (reference value: 17%); type: functional; conditions: dose 1 µmol/L, at 1 µM; how it was run: as §2
[9] = Toxicity in nu/nu CD-1 mouse xenografted with human HT-29 cells assessed as reduction in body weight at 30 mg/kg, po for 21 days relative to control; type: organism-based; conditions: in vivo, 504 h, time 21 day
[10] = In vivo inhibition of IGF1R in mouse NIH-3T3/LISN cells implanted in IGF1-stimulated nu/nu CD-1 mouse assessed as reduction in IGF1R phosphorylation at 10 mg/kg, po pretreated for 4 hrs followed by IGF1 stimulation and measured after 10 min by […] relative to control; type: functional; conditions: 4.167 h, time 250 min
How it was run: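 Female nu/nu CD-1 mice, three per group, bearing ~500 mm3 tumors, given one oral dose of compound or vehicle. At 4 h, 10 µg hIGF-I i.v. via tail vein; saline controls. Tumor and blood taken 10 min later. Tumor lysates in RIPA captured on anti-IGF-IR plates and probed with europium anti-phosphotyrosine. Phospho/total IGF-IR expressed as % of ligand-stimulated control. Blood levels by LC-MS/MS.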

[11] = biological target: RAC-alpha serine/threonine-protein kinase (Homo sapiens, UniProt P31749); test: Inhibition of AKT1 (unknown origin)
[12] = biological target: Tyrosine-protein kinase Fyn (Homo sapiens, UniProt P06241); test: Inhibition of FYN (unknown origin)
[13] = biological target: Tyrosine-protein kinase ITK/TSK (Homo sapiens, UniProt Q08881); test: Inhibition of ITK (unknown origin)
[14] = biological target: Rho-associated protein kinase 1 (Homo sapiens, UniProt Q13464); test: Inhibition of ROCK1 (unknown origin)
[15] = biological target: Death-associated protein kinase 2 (Homo sapiens) (UniProt Q9UIK4); test: Inhibition of N-terminal GST-tagged recombinant human full length DAPK2 expressed in baculovirus infected Sf21 cells at 0.3 uM by filter binding assay relative to control
How it was run: (§3)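 Outsourced single-concentration screen in a commercial panel of 233 protein kinases, run as radiometric filter-binding activity assays. Test agent was tested at 0.3 or 3 µmol/L, as given in each line, from a 10 mmol/L DMSO stock. Activity is expressed as percent inhibition relative to control.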

[16] = biological target: Serine/threonine-protein kinase MRCK beta (Homo sapiens) (UniProt Q9Y5S2); test: Inhibition of N-terminal His6-tagged recombinant human MRCKbeta (1 to 473 residues) expressed in baculovirus infected Sf21 cells at 0.3 uM by filter binding assay relative to control
[17] = biological target: Protein-tyrosine kinase 2-beta (Homo sapiens) (UniProt Q14289); test: Inhibition of N-Terminal His6-tagged recombinant full-length human Pyk2 expressed in baculovirus infected Sf21 cells at 0.3 uM by filter binding assay relative to control
How it was run: (§4)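 KinaseProfiler panel of 233 kinases: radiometric filter-binding activity assays with compound at 0.3 or 3 µmol/L. Read-out is percent inhibition.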

[18] = biological target: Serine/threonine-protein kinase TBK1 (Homo sapiens) (UniProt Q9UHD2); test: Inhibition of N-terminal His6-tagged recombinant full-length human TBK1 expressed in baculovirus infected Sf21 cells at 0.3 uM by filter binding assay relative to control; how it was run: as §3
[19] = biological target: ALK tyrosine kinase receptor (Homo sapiens) (UniProt Q9UM73); test: Inhibition of N-terminal His6-tagged recombinant human ALK (1058 to end residues) expressed in baculovirus infected Sf21 cells at 3 uM by filter binding assay relative to control; how it was run: as §3
[20] = Inhibition of C-terminal His6-tagged human full length CDK2/N-terminal GST-tagged human full length cyclinA expressed in baculovirus infected Sf21 cells at 3 uM by filter binding assay relative to control; conditions: condition cancer; how it was run: as §4
[21] = biological target: Ephrin type-A receptor 1 (Homo sapiens) (UniProt P21709); test: Inhibition of N-terminal 6His-tagged recombinant human EphA1 (568 to end residues) expressed in baculovirus infected Sf21 cells at 3 uM by filter binding assay relative to control; how it was run: as §3
[22] = biological target: Proto-oncogene tyrosine-protein kinase receptor Ret (Homo sapiens) (UniProt P07949); test: Inhibition of N-Terminal GST-tagged recombinant human Ret (658 to end residues) expressed in baculovirus infected Sf21 cells at 3 uM by filter binding assay relative to control; how it was run: as §4
[23] = biological target: Serine/threonine-protein kinase PLK2 (Homo sapiens) (UniProt Q9NYY3); test: Inhibition of human Snk at 3 uM by filter binding assay relative to control
[24] = biological target: Serine/threonine-protein kinase TAO2 (Homo sapiens) (UniProt Q9UL54); test: Inhibition of N-terminal 6His-tagged recombinant human TAO2 expressed in Sf21 cells at 3 uM by filter binding assay relative to control; how it was run: as §3
[25] = biological target: Serine/threonine-protein kinase TBK1 (Homo sapiens) (UniProt Q9UHD2); test: Inhibition of N-terminal His6-tagged recombinant full-length human TBK1 expressed in baculovirus infected Sf21 cells at 3 uM by filter binding assay relative to control; how it was run: as §3
[26] = biological target: Insulin receptor (Mus musculus) (UniProt P15208); conditions: CD-1, dose 30.0 mg/kg, route po, time 4.0 hrs
Chain of Insulin receptor (Mus musculus) (P15208 28-748 limits assumed): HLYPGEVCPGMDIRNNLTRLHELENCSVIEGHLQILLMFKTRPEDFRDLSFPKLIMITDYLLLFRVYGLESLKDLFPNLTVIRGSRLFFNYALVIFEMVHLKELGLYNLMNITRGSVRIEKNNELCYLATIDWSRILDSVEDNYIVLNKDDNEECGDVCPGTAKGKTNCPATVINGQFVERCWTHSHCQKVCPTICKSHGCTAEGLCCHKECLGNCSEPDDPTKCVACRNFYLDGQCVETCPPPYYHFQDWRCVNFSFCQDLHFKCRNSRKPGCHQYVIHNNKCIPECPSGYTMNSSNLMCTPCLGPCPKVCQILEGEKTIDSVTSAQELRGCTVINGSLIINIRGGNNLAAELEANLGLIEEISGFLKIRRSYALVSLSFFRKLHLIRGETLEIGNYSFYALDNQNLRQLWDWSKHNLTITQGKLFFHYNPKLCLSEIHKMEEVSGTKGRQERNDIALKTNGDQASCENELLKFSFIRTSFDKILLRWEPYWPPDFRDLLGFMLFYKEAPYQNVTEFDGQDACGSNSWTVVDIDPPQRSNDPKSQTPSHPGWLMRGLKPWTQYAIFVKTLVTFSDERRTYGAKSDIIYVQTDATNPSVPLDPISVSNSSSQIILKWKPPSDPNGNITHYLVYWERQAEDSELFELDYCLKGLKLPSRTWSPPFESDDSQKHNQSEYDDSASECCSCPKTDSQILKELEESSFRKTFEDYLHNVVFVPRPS
Chain of Insulin receptor (Mus musculus) (P15208 753-1372 limits assumed): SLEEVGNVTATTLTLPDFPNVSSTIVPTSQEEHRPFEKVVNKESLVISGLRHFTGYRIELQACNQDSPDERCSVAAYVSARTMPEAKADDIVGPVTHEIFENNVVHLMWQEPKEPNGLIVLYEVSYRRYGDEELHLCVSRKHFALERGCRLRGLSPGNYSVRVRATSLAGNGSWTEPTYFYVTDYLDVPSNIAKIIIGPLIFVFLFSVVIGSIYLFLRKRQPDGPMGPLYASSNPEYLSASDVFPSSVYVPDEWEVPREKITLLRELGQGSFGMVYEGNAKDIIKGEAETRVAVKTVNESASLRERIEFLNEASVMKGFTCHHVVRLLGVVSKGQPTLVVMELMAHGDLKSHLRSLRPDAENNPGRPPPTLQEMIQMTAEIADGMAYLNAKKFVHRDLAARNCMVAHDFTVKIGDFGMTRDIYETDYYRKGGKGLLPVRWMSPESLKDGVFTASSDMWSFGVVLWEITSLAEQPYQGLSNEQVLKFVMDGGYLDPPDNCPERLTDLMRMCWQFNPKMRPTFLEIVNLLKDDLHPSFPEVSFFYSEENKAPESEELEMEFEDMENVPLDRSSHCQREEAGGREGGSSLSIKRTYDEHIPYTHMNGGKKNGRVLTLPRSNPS

Chain of Serine/threonine-protein kinase TBK1 (Homo sapiens) (Q9UHD2 whole entry): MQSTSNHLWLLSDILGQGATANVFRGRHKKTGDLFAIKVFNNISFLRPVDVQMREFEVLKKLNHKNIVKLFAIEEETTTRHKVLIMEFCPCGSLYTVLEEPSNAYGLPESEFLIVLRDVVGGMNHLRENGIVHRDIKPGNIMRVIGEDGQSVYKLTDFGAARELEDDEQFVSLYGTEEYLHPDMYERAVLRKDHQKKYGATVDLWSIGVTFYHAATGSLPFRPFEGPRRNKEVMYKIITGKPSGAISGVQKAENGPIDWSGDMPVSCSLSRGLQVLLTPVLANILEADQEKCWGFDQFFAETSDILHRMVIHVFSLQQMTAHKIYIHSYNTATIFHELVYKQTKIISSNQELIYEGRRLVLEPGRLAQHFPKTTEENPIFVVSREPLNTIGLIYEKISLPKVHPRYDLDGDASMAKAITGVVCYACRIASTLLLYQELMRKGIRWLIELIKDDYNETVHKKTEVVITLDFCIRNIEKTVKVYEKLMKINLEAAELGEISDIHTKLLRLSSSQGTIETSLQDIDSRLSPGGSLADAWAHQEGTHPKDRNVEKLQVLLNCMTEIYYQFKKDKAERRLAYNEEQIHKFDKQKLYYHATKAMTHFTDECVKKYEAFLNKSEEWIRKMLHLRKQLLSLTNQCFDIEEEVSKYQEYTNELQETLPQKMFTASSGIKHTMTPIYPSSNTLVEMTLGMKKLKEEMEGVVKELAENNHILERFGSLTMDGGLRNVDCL
Chain of Tyrosine-protein kinase Fyn (P06241 whole entry): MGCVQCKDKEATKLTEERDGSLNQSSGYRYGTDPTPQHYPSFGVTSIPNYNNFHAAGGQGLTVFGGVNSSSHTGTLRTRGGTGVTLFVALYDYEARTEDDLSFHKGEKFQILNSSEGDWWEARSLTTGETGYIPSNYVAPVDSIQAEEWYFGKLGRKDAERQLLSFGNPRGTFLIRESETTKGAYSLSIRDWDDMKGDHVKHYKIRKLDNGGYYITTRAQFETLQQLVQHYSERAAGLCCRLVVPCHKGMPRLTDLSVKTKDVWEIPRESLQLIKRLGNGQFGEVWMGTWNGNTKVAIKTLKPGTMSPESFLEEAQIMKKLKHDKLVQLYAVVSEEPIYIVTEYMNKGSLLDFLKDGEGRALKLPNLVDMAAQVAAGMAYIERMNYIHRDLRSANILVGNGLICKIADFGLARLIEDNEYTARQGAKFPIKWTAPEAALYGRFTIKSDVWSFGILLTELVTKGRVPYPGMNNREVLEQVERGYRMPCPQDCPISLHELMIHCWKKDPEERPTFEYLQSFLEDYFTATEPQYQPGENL
Chain of Death-associated protein kinase 2 (Homo sapiens) (Q9UIK4 whole entry, looked up): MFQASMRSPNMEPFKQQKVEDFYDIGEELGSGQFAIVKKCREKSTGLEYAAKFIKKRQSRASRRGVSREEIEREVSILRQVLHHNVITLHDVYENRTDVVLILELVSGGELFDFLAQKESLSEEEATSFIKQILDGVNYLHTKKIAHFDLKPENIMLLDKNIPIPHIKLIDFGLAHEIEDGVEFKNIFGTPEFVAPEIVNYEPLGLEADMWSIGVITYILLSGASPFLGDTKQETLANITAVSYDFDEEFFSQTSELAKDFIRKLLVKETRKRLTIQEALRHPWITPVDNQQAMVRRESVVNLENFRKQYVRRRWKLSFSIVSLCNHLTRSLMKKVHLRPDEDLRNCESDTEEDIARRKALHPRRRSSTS
Chain of Rho-associated protein kinase 1 (Q13464 whole entry): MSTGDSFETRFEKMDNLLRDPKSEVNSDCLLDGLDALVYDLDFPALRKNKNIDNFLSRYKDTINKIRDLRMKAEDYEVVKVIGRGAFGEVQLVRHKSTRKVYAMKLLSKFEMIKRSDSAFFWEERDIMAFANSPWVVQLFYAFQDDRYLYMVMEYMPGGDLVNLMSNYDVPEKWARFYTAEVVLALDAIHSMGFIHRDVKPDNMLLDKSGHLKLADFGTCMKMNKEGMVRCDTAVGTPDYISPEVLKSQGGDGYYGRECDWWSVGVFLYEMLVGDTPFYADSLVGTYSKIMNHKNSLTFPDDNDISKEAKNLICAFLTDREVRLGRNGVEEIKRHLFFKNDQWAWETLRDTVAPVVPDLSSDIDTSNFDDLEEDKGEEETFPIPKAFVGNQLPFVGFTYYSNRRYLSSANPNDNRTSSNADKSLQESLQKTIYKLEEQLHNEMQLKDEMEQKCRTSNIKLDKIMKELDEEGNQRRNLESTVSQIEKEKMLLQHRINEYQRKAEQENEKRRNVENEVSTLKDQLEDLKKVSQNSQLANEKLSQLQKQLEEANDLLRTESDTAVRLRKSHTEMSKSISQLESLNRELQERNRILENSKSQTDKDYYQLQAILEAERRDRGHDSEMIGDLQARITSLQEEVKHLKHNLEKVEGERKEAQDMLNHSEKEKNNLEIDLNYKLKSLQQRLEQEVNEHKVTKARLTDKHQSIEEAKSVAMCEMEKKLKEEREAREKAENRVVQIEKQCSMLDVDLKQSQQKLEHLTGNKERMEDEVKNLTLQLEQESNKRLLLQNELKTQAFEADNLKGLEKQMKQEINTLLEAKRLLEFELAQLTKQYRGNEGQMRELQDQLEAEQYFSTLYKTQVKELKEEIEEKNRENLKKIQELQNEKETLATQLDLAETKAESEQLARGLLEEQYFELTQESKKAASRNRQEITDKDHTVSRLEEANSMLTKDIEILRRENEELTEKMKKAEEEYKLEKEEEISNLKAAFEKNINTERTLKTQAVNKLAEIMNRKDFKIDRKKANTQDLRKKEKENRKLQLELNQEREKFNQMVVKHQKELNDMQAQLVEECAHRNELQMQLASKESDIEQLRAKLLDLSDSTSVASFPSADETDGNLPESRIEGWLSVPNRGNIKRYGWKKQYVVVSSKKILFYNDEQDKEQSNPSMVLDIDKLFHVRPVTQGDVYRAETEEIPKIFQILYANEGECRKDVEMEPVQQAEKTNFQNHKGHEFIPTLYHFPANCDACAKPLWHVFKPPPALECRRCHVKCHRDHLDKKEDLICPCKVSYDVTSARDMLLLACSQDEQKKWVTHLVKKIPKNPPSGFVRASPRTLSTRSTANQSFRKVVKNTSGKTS
Chain of Serine/threonine-protein kinase PLK2 (Homo sapiens) (Q9NYY3 whole entry, looked up): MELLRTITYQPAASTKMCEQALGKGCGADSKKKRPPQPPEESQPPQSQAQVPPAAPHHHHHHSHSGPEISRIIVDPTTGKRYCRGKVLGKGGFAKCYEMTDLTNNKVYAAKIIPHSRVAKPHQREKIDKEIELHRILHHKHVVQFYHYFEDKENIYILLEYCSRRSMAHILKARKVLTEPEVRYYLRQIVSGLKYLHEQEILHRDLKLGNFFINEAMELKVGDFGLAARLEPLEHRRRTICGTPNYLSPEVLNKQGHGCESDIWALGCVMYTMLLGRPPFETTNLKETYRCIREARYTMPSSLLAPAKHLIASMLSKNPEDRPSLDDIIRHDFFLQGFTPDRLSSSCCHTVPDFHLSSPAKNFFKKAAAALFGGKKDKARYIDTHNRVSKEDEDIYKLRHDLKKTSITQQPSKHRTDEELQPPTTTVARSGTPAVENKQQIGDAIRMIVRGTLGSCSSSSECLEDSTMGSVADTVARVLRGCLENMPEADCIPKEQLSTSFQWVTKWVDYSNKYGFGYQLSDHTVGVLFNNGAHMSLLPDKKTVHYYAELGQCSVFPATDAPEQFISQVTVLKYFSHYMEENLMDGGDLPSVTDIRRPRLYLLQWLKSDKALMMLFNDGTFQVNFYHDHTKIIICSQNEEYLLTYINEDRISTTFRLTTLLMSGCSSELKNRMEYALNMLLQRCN

With CCc1cc(Nc2nccc(-c3c(-c4ccc(OC)c(C(=O)Nc5c(F)cccc5F)c4)nc4ccccn34)n2)c(OC)cc1N1CCC(N2CCN(S(C)(=O)=O)CC2)CC1 the IC50 [1] was 0.061 µM, the IC50 [2] was greater than 30 µM and the IC50 at 72 h [3] was 0.068 µM. For the same compound, the IC50 at 72 h [4] was greater than 20 µM, the Activity [5] was “Active” and the Activity [6] was 79%. For the same compound, the Activity [7] was 5%, the Activity [8] was 11% and the Activity [9] was “Non-Toxic”. It also gave an inhibition in vivo at 10 mg/kg [10] of 95%, an IC50 [11] greater than 10 µM and an IC50 [12] of 6.3 µM. For the same compound, the IC50 [13] was greater than 25 µM, the IC50 [14] was greater than 10 µM and the inhibition [15] was 1%. It also gave an inhibition [16] of -10%, an inhibition [17] of 21% and an inhibition [18] of 18%. It also gave an inhibition [19] of 39%, an inhibition at 3 µM [20] of 8% and an inhibition [21] of 22%. It also gave an inhibition [22] of 52%, an inhibition [23] of -8% and an inhibition [24] of 1%. The inhibition [25] was 22% and the inhibition [26] was “inactive”.
